Assay results taken from ChEMBL document CHEMBL1949646, “Design, synthesis, in vitro antimicrobial and anticancer activity of novel methylenebis-isoxazolo[4,5-b]azepines derivatives” (Eur J Med Chem, 2012).
Converted amounts (≈) assume the structure as drawn.

Tests used:
[1] = system: Bacillus subtilis; assay: Antibacterial activity against Bacillus subtilis after 24 to 28 hrs by agar diffusion method; type: functional
[2] = system: Lactococcus lactis; assay: Antibacterial activity against Streptococcus lactis after 24 to 28 hrs by agar diffusion method; type: functional
[3] = system: Escherichia coli; assay: Antibacterial activity against Escherichia coli after 24 to 28 hrs by agar diffusion method; type: functional
[4] = system: Pseudomonas aeruginosa; assay: Antibacterial activity against Pseudomonas aeruginosa after 24 to 28 hrs by agar diffusion method; type: functional
[5] = system: Aspergillus flavus; assay: Antifungal activity against Aspergillus flavus after 5 days by agar diffusion method; type: functional; conditions: 120 h
[6] = system: Trichoderma viride; assay: Antifungal activity against Trichoderma viride after 5 days by agar diffusion method; type: functional; conditions: 120 h
[7] = system: MCF7; assay: Cytotoxicity against human estrogen receptor-positive MCF7 cells after 48 hrs by MTT assay; type: functional, cell-based; conditions: MCF7, 48 h
How it was run: (§1)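 Cells kept in a humidified 5% CO2 incubator. Compounds diluted in culture medium and added to wells alongside a vehicle control. After MTT, supernatant removed, formazan dissolved in DMSO, and absorbance read at 540 nm. Percentage growth inhibition calculated. At least three independent assays.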

[8] = system: MDA-MB-231; assay: Cytotoxicity against human estrogen receptor-negative MDA-MB-231 cells after 48 hrs by MTT assay; type: functional, cell-based; conditions: MDA-MB-231, 48 h; how it was run: as §1
[9] = system: HEK293; assay: Cytotoxicity against human HEK293 cells after 48 hrs by MTT assay; type: cell-based; conditions: HEK293, 48 h; how it was run: as §1

Compound | MIC [1] [mg/L] | MIC [2] [mg/L] | MIC [3] [mg/L] | MIC [4] [mg/L] | MIC [5] [mg/L] | MIC [6] [mg/L] | IC50 [7] [µM] | IC50 [8] [µM] | IC50 [9] [µM]
Cc1noc2c1N=C(c1ccccc1)CC(c1cc(Cc3ccc(O)c(C4CC(c5ccccc5)=Nc5c(C)noc5C4)c3)ccc1O)C2 (stereo not given) | 35 (≈ 53.9 µM) | 40 (≈ 61.7 µM) | 40 (≈ 61.7 µM) | 35 (≈ 53.9 µM) | 40 (≈ 61.7 µM) | 40 (≈ 61.7 µM) | 80.6 | 82.6 | 85.4
Cc1noc2c1N=C(c1ccc(Br)cc1)CC(c1cc(Cc3ccc(O)c(C4CC(c5ccc(Br)cc5)=Nc5c(C)noc5C4)c3)ccc1O)C2 (stereo not given) | 30 (≈ 37.2 µM) | 25 (≈ 31 µM) | 27 (≈ 33.5 µM) | 30 (≈ 37.2 µM) | 30 (≈ 37.2 µM) | 32 (≈ 39.7 µM) | 34.2 | 51.2 | 54.5
Cc1noc2c1N=C(c1ccc([N+](=O)[O-])cc1)CC(c1cc(Cc3ccc(O)c(C4CC(c5ccc([N+](=O)[O-])cc5)=Nc5c(C)noc5C4)c3)ccc1O)C2 (stereo not given) | 30 (≈ 40.6 µM) | 26 (≈ 35.2 µM) | 28 (≈ 37.9 µM) | 28 (≈ 37.9 µM) | 30 (≈ 40.6 µM) | 30 (≈ 40.6 µM) | 36.3 | 53.4 | 55.6
Cc1noc2c1N=C(c1ccc(Cl)cc1)CC(c1cc(Cc3ccc(O)c(C4CC(c5ccc(Cl)cc5)=Nc5c(C)noc5C4)c3)ccc1O)C2 (stereo not given) | 28 (≈ 39 µM) | 25 (≈ 34.8 µM) | 28 (≈ 39 µM) | 30 (≈ 41.8 µM) | 32 (≈ 44.6 µM) | 30 (≈ 41.8 µM) | 30.4 | 52.5 | 53.3
COc1ccc(C2=Nc3c(C)noc3CC(c3cc(Cc4ccc(O)c(C5CC(c6ccc(OC)cc6)=Nc6c(C)noc6C5)c4)ccc3O)C2)cc1 (stereo not given) | 35 (≈ 49.4 µM) | 30 (≈ 42.3 µM) | 35 (≈ 49.4 µM) | 32 (≈ 45.1 µM) | 35 (≈ 49.4 µM) | 40 (≈ 56.4 µM) | 40.4 | 58.1 | 57.4
Cc1ccc(C2=Nc3c(C)noc3CC(c3cc(Cc4ccc(O)c(C5CC(c6ccc(C)cc6)=Nc6c(C)noc6C5)c4)ccc3O)C2)cc1 (stereo not given) | 35 (≈ 51.7 µM) | 32 (≈ 47.3 µM) | 35 (≈ 51.7 µM) | 40 (≈ 59.1 µM) | 35 (≈ 51.7 µM) | 38 (≈ 56.1 µM) | 42.3 | 61.1 | 63.4
Cc1noc2c1N=C(c1ccccc1O)CC(c1cc(Cc3ccc(O)c(C4CC(c5ccccc5O)=Nc5c(C)noc5C4)c3)ccc1O)C2 (stereo not given) | 38 (≈ 55.8 µM) | 35 (≈ 51.4 µM) | 36 (≈ 52.9 µM) | 38 (≈ 55.8 µM) | 38 (≈ 55.8 µM) | 40 (≈ 58.8 µM) | 44.3 | 63.4 | 65.5
Cc1noc2c1N=C(c1ccco1)CC(c1cc(Cc3ccc(O)c(C4CC(c5ccco5)=Nc5c(C)noc5C4)c3)ccc1O)C2 (stereo not given) | 20 (≈ 31.8 µM) | 22 (≈ 35 µM) | 16 (≈ 25.4 µM) | 14 (≈ 22.3 µM) | 20 (≈ 31.8 µM) | 16 (≈ 25.4 µM) | 12.5 | 10.3 | 30.2
Cc1noc2c1N=C(c1cccs1)CC(c1cc(Cc3ccc(O)c(C4CC(c5cccs5)=Nc5c(C)noc5C4)c3)ccc1O)C2 (stereo not given) | 19 (≈ 28.8 µM) | 20 (≈ 30.3 µM) | 14 (≈ 21.2 µM) | 12 (≈ 18.2 µM) | 15 (≈ 22.7 µM) | 14 (≈ 21.2 µM) | 10.2 | 18.2 | 10.3
CCn1cc(C(=O)O)c(=O)c2ccc(C)nc21 [NALIDIXIC ACID] | 30 (≈ 129 µM) | 25 (≈ 108 µM) | 28 (≈ 121 µM) | 30 (≈ 129 µM) | – | – | – | – | –
